Experimental data taken from ChEMBL document CHEMBL1145200, “4-Benzyl and 4-benzoyl-3-dimethylaminopyridin-2(1H)-ones: in vitro evaluation of new C-3-amino-substituted and C-5,6-alkyl-substituted analogues against clinically important HIV mutant strains” (J Med Chem, 2005).

Experiments:
[1] = test system: Human immunodeficiency virus 1; test: Selective index value (ratio of CC50 to IC50 value)against HIV LAI cell line; type: functional
Outline: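 Ratio of CC50 to IC50 against LAI. CC50 came from mock-infected MT4 cultures (30 000 cells/well) given the same compound concentration range, run in parallel with LAI-infected cultures (200 CCID50/well). Incubation was 5 days at 37 °C in 5% CO2, with MTT viability read-out.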

[2] = test system: Human immunodeficiency virus 1; test: In vitro inhibitory concentration against HIV L100I mutant strain; type: functional, organism-based
Outline: (§1)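 MT4 human T-lymphoblastoid cells, grown in RPMI 1640 with 10% fetal calf serum and antibiotics at 37 °C under 5% CO2. Mutant HIV-1 strains were added at 200 CCID50/well with 30 000 cells/well across a compound concentration range. After 5 days at 37 °C, viability was read by MTT colorimetry. EC50 is the concentration giving 50% infection relative to the drug-free control.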

[3] = test system: Human immunodeficiency virus 1; test: In vitro inhibitory concentration value against HIV K103N and Y181C mutant strain; type: functional, organism-based; outline: as §1
[4] = test system: Human immunodeficiency virus 1; test: In vitro inhibitory concentration against HIV K103N mutant strain; type: functional, organism-based; outline: as §1
[5] = test system: Human immunodeficiency virus 1; test: In vitro inhibitory concentration against HIV G190A mutant strain; type: functional, organism-based; outline: as §1
[6] = test system: Human immunodeficiency virus 1; test: In vitro inhibitory concentration against HIV-1 Y181C mutant strain; type: functional, organism-based; outline: as §1
[7] = test system: Human immunodeficiency virus 1; test: In vitro inhibitory concentration against HIV Y188L mutant strain; type: functional, organism-based; outline: as §1
[8] = test system: Human immunodeficiency virus 1; test: In vitro inhibitory concentration against HIV K101E mutant strain; type: functional, organism-based; outline: as §1
[9] = test system: Human immunodeficiency virus 1; test: In vitro inhibitory concentration against HIV V106A mutant strain; type: functional, organism-based; outline: as §1
[10] = test system: Human immunodeficiency virus 1; test: In vitro inhibitory concentration against HIV LAI cell line; type: functional, organism-based; conditions: Human immunodeficiency virus 1, LAI
Outline: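 HIV-1 LAI was added at 200 CCID50/well to MT4 human T-lymphoblastoid cells (30 000 cells/well) across a concentration range of compound. Cells were grown in RPMI 1640 with 10% fetal calf serum and antibiotics. After 5 days at 37 °C in 5% CO2, cell viability was read by MTT colorimetry. EC50 was the concentration giving 50% infection versus the drug-free control.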

[11] = test system: Human immunodeficiency virus 1; test: In vitro inhibitory concentration against HIV E138K mutant strain; type: functional, organism-based; outline: as §1
[12] = test system: Human immunodeficiency virus 1; test: In vitro inhibitory concentration against HIV F227C mutant strain; type: functional, organism-based; outline: as §1
[13] = test system: Human immunodeficiency virus 1; test: In vitro inhibitory concentration against HIV K101E and K103N mutant strain; type: functional, organism-based; outline: as §1
[14] = test system: Human immunodeficiency virus 1; test: In vitro inhibitory concentration against HIV G190S mutant strain; type: functional, organism-based; outline: as §1
[15] = test system: Human immunodeficiency virus 1; test: In vitro inhibitory concentration against HIV L100I and K103N mutant strain; type: functional, organism-based; outline: as §1
[16] = test system: Human immunodeficiency virus 1; test: In vitro inhibitory concentration against HIV V179E mutant strain; type: functional, organism-based; outline: as §1
[17] = test system: Human immunodeficiency virus 1; test: In vitro inhibitory concentration against HIV F227L and V106A mutant strain; type: functional, organism-based; outline: as §1

SMILES	SI [1]	IC50 [2]	IC50 [3]	IC50 [4]	IC50 [5]	IC50 [6]	IC50 [7]	IC50 [8]	IC50 [9]	IC50 [10]	IC50 [11]	IC50 [12]	IC50 [13]	IC50 [14]	IC50 [15]	IC50 [16]	IC50 [17]
CCc1c(C)[nH]c(=O)c(N(C)C)c1Cc1cc(C)cc(C)c1	12600	50 nM	794 nM	32 nM	63 nM	100 nM	251 nM	16 nM	40 nM								
CCc1c(C)[nH]c(=O)c(N(C)CCOC)c1Cc1cccc(C)c1	10000	6 nM	10000 nM	79 nM	100 nM	794 nM	398 nM	16 nM	63 nM	1 nM	8 nM	790 nM	100 nM	39 nM	794 nM	4 nM	3980 nM
O=C1Nc2ccc(Cl)cc2[C@@](C#CC2CC2)(C(F)(F)F)O1 [EFAVIRENZ]		40 nM			10 nM			6 nM	40 nM		2 nM			251 nM	10000 nM	5 nM	25 nM
CCc1c(C)[nH]c(=O)c(N(C)C)c1C(=O)c1cc(C)cc(C)c1	2510	6 nM	158 nM	10 nM	13 nM	63 nM	158 nM	8 nM	6 nM		5 nM	631 nM	13 nM	4 nM	40 nM	2 nM	398 nM
COCCCc1c(C)nc(O)c(N(C)C)c1C(=O)c1cccc(C)c1	1260	20 nM	200 nM	126 nM	16 nM	160 nM	158 nM	32 nM	40 nM	8 nM	20 nM	631 nM	158 nM	32 nM	63 nM	8 nM	40 nM
CCc1c(C)[nH]c(=O)c(N(C)CC)c1Cc1cc(C)cc(C)c1	3980	63 nM	3120 nM	79 nM	63 nM	316 nM	1260 nM	79 nM	316 nM	8 nM	63 nM	1120 nM	139 nM	316 nM	598 nM	32 nM	
CCc1c(C)[nH]c(=O)c(N(C)CC)c1Cc1cccc(/C=C/C#N)c1	10000	10 nM	199 nM	6 nM	10 nM	32 nM	251 nM	6 nM	8 nM	1 nM	6 nM	794 nM	158 nM	125 nM	200 nM	2 nM	3160 nM
CCc1c(C)[nH]c(=O)c(N(C)C(C)COC)c1Cc1cc(C)cc(C)c1 (configuration not stated)	7940	79 nM	8680 nM	79 nM	78 nM	398 nM	251 nM	58 nM		6 nM	17 nM	869 nM	362 nM	62 nM	1000 nM	9 nM	10000 nM
